Screening results: PubChem BioAssay, several laboratories
The list is not random: actives were taken first. Their share in the collection is about 1.2%.
S1P4 antagonist = human S1P4 receptor antagonism. O95977. hit rate 0.26% among 220,000. AID 1510. S1P4-expressing cells, antagonist mode, reporter read-out. inhibition, % at 4.98 µM; in the data active means inhibition above about 29%;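 further: 0% = wells stimulated with agonist and 100% = vehicle wells without agonist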
S1P4 agonist = activates the human S1P4 receptor; O95977; S1P4-expressing cell line, agonist reporter assay; activation, % at 4.98 µM; hit rate 0.35% among 220,000; AID 1509; in the data active means activation above about 11%;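 further: 0% = DMSO vehicle and 100% = reference agonist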
Biofilm kill mix = mixture kills Candida albicans biofilm cells; C. albicans biofilm persisters + clotrimazole, fluorescence viability; primary screen in compound mixtures of four per well; inhibition, % at 7.6 µM; hit rate 0.02% among 120,000;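 active means inhibition above 30.3% in the primary screen of four-compound pools, then above 30% when the compound was retested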;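 further: compounds exposed to preformed 24 h biofilms for 48 h; 0% = untreated biofilm control and 100% = clotrimazole plus chlorhexidine kill blank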
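Test system: C. albicans biofilms. Buffer or medium: RPMI/MOPS medium, pH 7.0. Timing: 48 h compound exposure at 37 °C. Technique: Alamar Blue fluorescence. Evaluation: percent inhibition of biofilm viability.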
S1P3 antagonist = S1P3 (human) receptor antagonism; inhibition, % at 4.98 µM; AID 485; CHO S1P3 NFAT-BLA reporter, FRET fluorescence, antagonist mode; hit rate 0.27% among 170,000;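 active means inhibition above the plate cutoff, the mean inhibition of test wells on that plate plus 3 SD, cut at about 28% in these data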;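 further: cells challenged with S1P at its EC80 of 0.8 µM; blue over green emission ratio from cleaved BLA substrate after 4 h stimulation; 0% = S1P-stimulated wells and 100% = unstimulated DMSO-only wells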
Target sequence (Q99500 whole entry, looked up): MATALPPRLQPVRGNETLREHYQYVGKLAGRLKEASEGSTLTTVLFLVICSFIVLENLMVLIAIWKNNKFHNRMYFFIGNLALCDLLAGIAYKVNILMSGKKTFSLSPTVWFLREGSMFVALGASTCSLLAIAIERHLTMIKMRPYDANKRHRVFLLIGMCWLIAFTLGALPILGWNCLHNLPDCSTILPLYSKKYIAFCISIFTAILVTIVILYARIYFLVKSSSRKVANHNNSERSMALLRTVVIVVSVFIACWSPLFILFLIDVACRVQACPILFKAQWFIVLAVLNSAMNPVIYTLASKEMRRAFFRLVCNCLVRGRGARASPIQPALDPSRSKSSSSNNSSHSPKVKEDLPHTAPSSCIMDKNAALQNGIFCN
HMGR II inh = inhibitors of class II HMG-CoA reductase from Enterococcus faecalis. purified E. faecalis HMGR, NADPH absorbance 340 nm kinetic. inhibition, % at 10 µM. hit rate 0.41% among 190,000;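 active means inhibition above a set limit, the median over all tested compounds plus 3 SD, cut at about 9.5% in these data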;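 further: enzyme runs in reverse so mevalonate oxidation gives rising NADPH absorbance; 0% = complete reaction with DMSO and 100% = background rate lacking mevalonate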
Rad51 HR inh = Rad51 (human) homologous recombination inhibition; hit rate 0.085% among 200,000; hRad51 DNA strand exchange, fluorescence dequenching; Q06609; AID 1385; inhibition, % at 10 µM;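 active means inhibition above 40% at the single screening dose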;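 further: 0% = DMSO control wells and 100% = blanks with heterologous ssDNA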
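Material: human Rad51–ssDNA filaments; Probe or stimulus: labelled 47-mer dsDNA for strand exchange; Doses: single 10 µM dose; Incubation: 37 °C 15-min filament assembly, 30-min compound preincubation, 15-min exchange; Technique: FRET fluorescence dequenching, excitation 485 nm, emission 520 nm; Measure: Fluorescence-based percent inhibition, control- and blank-normalised; Benchmarks: plate control and blank wells.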
S1P4 ag conf = human S1P4 agonism, confirmation; shares compounds with S1P4 agonist; S1P4 agonist cell-based reporter assay; activation, % at 4.98 µM; hit rate 7% among 740; in the data active means activation above about 12%;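 further: 0% = vehicle and 100% = full reference agonist response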
S1P1 ag = activates human S1P1, counter-screen for S1P4 agonists. shares compounds with S1P4 agonist. S1P1 agonist cell-based assay, activation. activation, % at 4.98 µM. hit rate 4% among 740. AID 1563; in the data active means activation above about 21%;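 further: 0% = vehicle wells and 100% = reference agonist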
S1P4 antag conf = human S1P4 antagonism, confirmation. shares compounds with S1P4 antagonist. S1P4-expressing cell line, antagonist mode, reporter read-out. inhibition, % at 4.98 µM. hit rate 71% among 520; in the data active means inhibition above about 30%
S1P1 antagonist = counter-screen for S1P4 antagonists: antagonists of human S1P1; shares compounds with S1P4 antagonist; cell-based S1P1 antagonist counterscreen, inhibition; inhibition, % at 4.98 µM; hit rate 37% among 520; AID 1564; in the data active means inhibition above about 40%;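 further: receptor stimulated with S1P near its EC80; 0% = agonist stimulated wells and 100% = vehicle only wells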
Active calls of the source: *; nt = no result given.

SMILES | S1P4 antagonist | S1P4 agonist | Biofilm kill mix | S1P3 antagonist | HMGR II inh | Rad51 HR inh | S1P4 antag conf | S1P1 antagonist | others
C=CCn1c(O)c(C(C)=NCCCO)c(=O)[nH]c1=O | -4 | -3 | nt | 0 | -4 | -1 | nt | nt
O=C(OCC(=O)c1ccc([N+](=O)[O-])cc1)/C(=C/c1ccc(Cl)cc1)NC(=O)c1ccccc1 | -2 | 1 | 12 | -14 | -5 | 2 | nt | nt
COCCCNC(=O)c1c(NC(=O)c2ccccc2Cl)n(Cc2ccccc2)c2nc3ccccc3nc12 | -9 | 12* | nt | nt | 1 | -1 | nt | nt | S1P4 ag conf=0;S1P1 ag=2
O=c1[nH]sc2cc(F)ccc12 | 31* | -1 | 11 | -6 | -11 | 20 | 91* | 46*
COC(=O)C[C@]1(C(=O)OC)CN(C#N)N(c2ccc(Cl)cc2)C12c1ccccc1-c1ccccc12 | 55* | -1 | 14 | nt | -2 | 1 | 120* | 88*
COC(=O)[C@@H]1[C@@H](C(=O)OC)C2(c3ccccc3-c3ccccc32)N(c2ccc(Cl)cc2)N1C#N | 24 | -2 | -4 | nt | 0 | 5 | nt | nt
C[C@@H]1O[C@@H](O[C@H]2C[C@@H](O)[C@]3(CO)[C@H]4[C@H](O)C[C@]5(C)[C@@H](C6=CC(=O)OC6)CC[C@]5(O)[C@@H]4CC[C@]3(O)C2)[C@H](O)[C@H](O)[C@H]1O | 33* | -3 | -3 | -16 | -7 | 2 | 58* | 4
COCCNC(=O)c1c(NC(=O)c2ccco2)n(Cc2ccccc2)c2nc3ccccc3nc12 | -20 | 0 | nt | -52 | 2 | -9 | nt | nt
S=C1CN=C(c2ccccc2Cl)c2cc(Cl)ccc2N1 | 0 | 27* | 11 | nt | -1 | nt | nt | nt | S1P4 ag conf=-2;S1P1 ag=-5
